Experimental data: PMC3215888 (Cancer Chemotherapy and Pharmacology, 2011)
Like-named read-outs stand apart in the source and are kept apart here.

How the values were obtained:
[1] = test system: ALL-19 ALL B-precursor xenograft; experiment: ALL xenograft; type: in vivo, mice
How it was run: (§1)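 Female NOD/scid mice inoculated intravenously with leukemia cells, 8 per group. Test compound suspended in 10% 2-hydroxypropyl-β-cyclodextrin/1% sodium bicarbonate in water. Given by oral gavage twice daily, 5 days weekly for 3 weeks, at 20.8, 10.4, 5.2 or 2.6 mg/kg. Blood %hCD45 of leukocytes tracked; event = hCD45 reaching 25%. EFS by Kaplan–Meier, exact log-rank vs controls. Median group response from individual scores.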

[2] = test system: NB-EBc1 neuroblastoma cell line; experiment: DIMSCAN in vitro testing, 96 h; type: cell-based; settings: for IC50: Neuroblastoma cell, 96 h
How it was run: (§2)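 Neuroblastoma and Ewing sarcoma lines, STR-verified and maintained as in the originators' reports. Exposed for 96 h to test compound (DMSO stock diluted in medium) at 1 nM–10 μM. Viable cells quantified by fluorescein diacetate fluorescence with DIMSCAN digital image microscopy. Absolute IC50 = concentration giving 50% growth inhibition vs controls. Relative IC50 = concentration giving 50% of the maximum inhibitory effect.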

[3] = test system: COG-E-352 Ewing sarcoma cell line; experiment: DIMSCAN in vitro testing, 96 h; type: cell-based; settings: for IC50: 96 h
How it was run: as §2

[4] = test system: Aurora kinase A mutation (T217D); settings: cited from earlier work
[5] = test system: SK-N-MC Ewing sarcoma cell line; experiment: DIMSCAN in vitro testing, 96 h; type: cell-based; settings: for IC50: Homo sapiens, 96 h
How it was run: as §2

[6] = test system: CHLA-90 neuroblastoma cell line; experiment: DIMSCAN in vitro testing, 96 h; type: cell-based; settings: for IC50: Neuroblastoma cell, 96 h
How it was run: as §2

[7] = patients, 50 mg BID for 7 days; cited from earlier work
[8] = test system: CHLA-119 neuroblastoma cell line; experiment: DIMSCAN in vitro testing, 96 h; type: cell-based; settings: for IC50: Neuroblastoma cell, 96 h
How it was run: as §2

neuroblastoma cell lines = experiment: DIMSCAN in vitro testing, 96 h, neuroblastoma panel; type: cell-based
How it was run: as §2

[9] = test system: CHLA-122 neuroblastoma cell line; experiment: DIMSCAN in vitro testing, 96 h; type: cell-based; settings: for IC50: Neuroblastoma cell, 96 h
How it was run: as §2

[10] = test system: SMS-MSN neuroblastoma cell line; experiment: DIMSCAN in vitro testing, 96 h; type: cell-based; settings: for IC50: Neuroblastoma cell, 96 h
How it was run: as §2

[11] = test system: SK-N-AS Neuroblastoma xenograft; type: in vivo, mice; settings: 20.8 mg/kg
How it was run: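 Female CB17 scid mice bearing subcutaneous tumors, 10 per group. Dosed by oral gavage twice daily, 5 days weekly for 6 weeks, at 20.8, 10.4, 5.2 or 2.6 mg/kg, in 10% 2-hydroxypropyl-β-cyclodextrin/1% sodium bicarbonate. Event = quadrupled tumor volume; EFS by Kaplan–Meier, exact log-rank test. Per-mouse scores PD/SD/PR (≥50% regression)/CR (<0.10 cm3)/MCR; group median reported. PR, CR and MCR count as objective responses.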

[12] = test system: SMS-KANR neuroblastoma cell line; experiment: DIMSCAN in vitro testing, 96 h; type: cell-based; settings: for IC50: Neuroblastoma cell, 96 h
[13] = test system: ALL-2 ALL B-precursor xenograft; experiment: ALL xenograft; type: in vivo, mice
How it was run: as §1

[14] = test system: CHLA-10 Ewing sarcoma cell line; experiment: DIMSCAN in vitro testing, 96 h; type: cell-based; settings: for IC50: 96 h
How it was run: as §2

[15] = test system: Ewing sarcoma (n = 11) and neuroblastoma (n = 17) cell lines; experiment: DIMSCAN in vitro testing, 96 h, whole extended panel; type: cell-based
[16] = test system: NB-1643 neuroblastoma cell line; experiment: DIMSCAN in vitro testing, 96 h; type: cell-based; settings: for IC50: NB-1643, 96 h
How it was run: as §2

[17] = test system: CHLA-25 Ewing sarcoma cell line; experiment: DIMSCAN in vitro testing, 96 h; type: cell-based; settings: for IC50: 96 h
How it was run: as §2

SMILES: COc1cc(Nc2ncc3c(n2)-c2ccc(Cl)cc2C(c2c(F)cccc2OC)=NC3)ccc1C(=O)O [MLN8237]
- EFS T/C ([1]; 2.6 mg/kg): 1.0
- EFS activity ([1]; 2.6 mg/kg): Low
- Estimate of median time to event ([1]; 2.6 mg/kg): 2.6 days
- Median group response ([1]; 2.6 mg/kg): PD1 (if the TGD value ≤1.5, that mouse was considered PD1)
- Response activity ([1]; 2.6 mg/kg): Low
- Median RTV/hCD45 at end of study ([1]; 2.6 mg/kg): >25%
- EFS T/C ([1]; 5.2 mg/kg): 9.2
- EFS activity ([1]; 5.2 mg/kg): Int
- Estimate of median time to event ([1]; 5.2 mg/kg): 22.9 days
- Median group response ([1]; 5.2 mg/kg): PD2 (if the TGD value >1.5, the mouse was considered PD2)
- Response activity ([1]; 5.2 mg/kg): Int
- Median RTV/hCD45 at end of study ([1]; 5.2 mg/kg): >25%
- EFS T/C ([1]; 10.4 mg/kg): 14.9
- EFS activity ([1]; 10.4 mg/kg): Int
- Estimate of median time to event ([1]; 10.4 mg/kg): 37.2 days
- Response activity ([1]; 10.4 mg/kg): High
- Median RTV/hCD45 at end of study ([1]; 10.4 mg/kg): >25%
- EFS T/C ([1]; 20.8 mg/kg): 16.8
- EFS activity ([1]; 20.8 mg/kg): Int
- Estimate of median time to event ([1]; 20.8 mg/kg): 41.8 days
- Response activity ([1]; 20.8 mg/kg): High
- Median RTV/hCD45 at end of study ([1]; 20.8 mg/kg): >25%
- Ymin ([2]; NB-EBc1, minimum T/C): 3.6%
- IC50 ([2]; read-out: Absolute IC50): 50 nM
- IC50 ([2]; read-out: Relative IC50): 49 nM
- IC50 ([3]; read-out: Absolute IC50): 43 nM
- IC50 ([3]; read-out: Relative IC50): 35 nM
- Ymin ([3]; COG-E-352, minimum T/C): 11.4%
- inhibition of Aurora kinase A T217D mutant [4]: impervious
- IC50 ([5]; read-out: Absolute IC50): 72 nM
- IC50 ([5]; read-out: Relative IC50): 66 nM
- Ymin ([5]; minimum T/C): 2.8%
- Ymin ([6]; CHLA-90, minimum T/C): 16.3%
- IC50 ([6]; read-out: Absolute IC50): 61 nM
- IC50 ([6]; read-out: Relative IC50): 48 nM
- average trough concentrations [7]: exceeded 1 μM
- Ymin ([8]; CHLA-119, minimum T/C): 0.5%
- IC50 ([8]; read-out: Absolute IC50): 22 nM
- IC50 ([8]; read-out: Relative IC50): 22 nM
- IC50 (neuroblastoma cell lines; Neuroblastoma cell, read-out: relative IC50 values, neuroblastoma panel): 23 nM
- median Ymin, neuroblastoma cell lines (neuroblastoma cell lines; median of neuroblastoma panel): 10.4%
- Ymin ([9]; CHLA-122, minimum T/C): 0.6%
- IC50 ([9]; read-out: Absolute IC50): 19 nM
- IC50 ([9]; read-out: Relative IC50): 17 nM
- IC50 ([10]; read-out: Absolute IC50): 22 nM
- IC50 ([10]; read-out: Relative IC50): 17 nM
- Ymin ([10]; SMS-MSN, minimum T/C): 16.1%
- EFS T/C [11]: 1.4
- EFS activity [11]: Low
- Estimate of median time to event [11]: 7.6 days
- Median group response [11]: PD1 (if the TGD value ≤1.5, that mouse was considered PD1)
- Response activity [11]: Low
- Tumor volume T/C [11]: 0.71
- Median RTV/hCD45 at end of study ([11]; RTV): >4
- IC50 ([12]; read-out: Absolute IC50): 26 nM
- IC50 ([12]; read-out: Relative IC50): 23 nM
- Ymin ([12]; SMS-KANR, minimum T/C): 11.4%
- EFS T/C ([13]; 2.6 mg/kg): 2.3
- EFS activity ([13]; 2.6 mg/kg): Int
- Estimate of median time to event ([13]; 2.6 mg/kg): 25.2 days
- Median group response ([13]; 2.6 mg/kg): PD2 (if the TGD value >1.5, the mouse was considered PD2)
- Response activity ([13]; 2.6 mg/kg): Int
- Median RTV/hCD45 at end of study ([13]; 2.6 mg/kg): >25%
- EFS T/C ([13]; 5.2 mg/kg): >3.8
- EFS activity ([13]; 5.2 mg/kg): Int
- Response activity ([13]; 5.2 mg/kg): High
- Median RTV/hCD45 at end of study ([13]; 5.2 mg/kg): >25%
- EFS T/C ([13]; 10.4 mg/kg): >3.8
- EFS activity ([13]; 10.4 mg/kg): Int
- Response activity ([13]; 10.4 mg/kg): High
- Median RTV/hCD45 at end of study ([13]; 10.4 mg/kg): 3.1%
- EFS T/C ([13]; 20.8 mg/kg): >3.8
- EFS activity ([13]; 20.8 mg/kg): High
- Median group response ([13]; 20.8 mg/kg): MCR
- Response activity ([13]; 20.8 mg/kg): High
- Median RTV/hCD45 at end of study ([13]; 20.8 mg/kg): 0.3%
- IC50 ([14]; read-out: Absolute IC50): 60 nM
- IC50 ([14]; read-out: Relative IC50): 56 nM
- Ymin ([14]; CHLA-10, minimum T/C): 4.7%
- Ymin, maximum ([15]; maximum of 28 cell lines): 48.1%
- Ymin, median ([15]; median of 28 cell lines): 10.9%
- Ymin, minimum ([15]; minimum of 28 cell lines): 0.5%
- IC50 ([15]; read-out: Absolute IC50, maximum): 10000 nM
- IC50 ([15]; read-out: Absolute IC50, median): 37 nM
- IC50 ([15]; read-out: Absolute IC50, minimum): 10 nM
- IC50 ([15]; read-out: Relative IC50, maximum): 10000 nM
- IC50 ([15]; read-out: Relative IC50, median): 32 nM
- IC50 ([15]; read-out: Relative IC50, minimum): 9 nM
- IC50 ([16]; read-out: Absolute IC50): 37 nM
- IC50 ([16]; read-out: Relative IC50): 32 nM
- Ymin ([16]; NB-1643, minimum T/C): 10.2%
- IC50 ([17]; read-out: Absolute IC50): 168 nM
- IC50 ([17]; read-out: Relative IC50): 58 nM
- Ymin ([17]; CHLA-25, minimum T/C): 30.1%
